Measurements from ChEMBL document CHEMBL4689842, “EUbOPEN Chemogenomics Library wave 1” (2021).

Test system: Fibroblast
Assay: Multiplex assay against human fibroblast
Format: toxicity, cell-based
Outline: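 At seeding, live cells were stained with Hoechst33342, BioTracker Green Microtubule Cytoskeleton Dye, MitoTracker Red and Annexin V Alexa Fluor 680. After compound addition they were imaged on a CQ1 microscope at 37°C and 5% CO2, and CellPathfinder machine-learning gating sorted them into Hoechst high-intensity objects or normal cells, with normal cells further split into healthy, pyknosed or fragmented nuclei and pyknosed cells into mitotic or apoptotic. Tubulin, mitochondrial-mass and membrane-permeability phenotypes are given as per cents of cells with healthy nuclei.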

[1] = 12 h, 1 µM, compound concentration 1 uM, replicate 1
[2] = 12 h, 1 µM, compound concentration 1 uM, replicate 2
[3] = 12 h, 10 µM, compound concentration 10 uM, replicate 1
[4] = 12 h, 10 µM, compound concentration 10 uM, replicate 2
[5] = 24 h, 1 µM, compound concentration 1 uM, replicate 1
[6] = 24 h, 1 µM, compound concentration 1 uM, replicate 2
[7] = 24 h, 10 µM, compound concentration 10 uM, replicate 1
[8] = 24 h, 10 µM, compound concentration 10 uM, replicate 2
[9] = 48 h, 1 µM, compound concentration 1 uM, replicate 1
[10] = 48 h, 1 µM, compound concentration 1 uM, replicate 2
[11] = 48 h, 10 µM, compound concentration 10 uM, replicate 1
[12] = 48 h, 10 µM, compound concentration 10 uM, replicate 2

What does the source list for CN1C(=O)[C@@H](NC(=O)c2cc3ccccc3[nH]2)N=C(c2ccccc2)c2ccccc21 [DEVAZEPIDE]?
Population Apoptotic (%) [1]: 72%; Population Fragmented Nuclei (%) [1]: 21%; Population Healthy Nuclei (%) [1]: 36%; Population Hoechst High Intensity Objects (%) [1]: 13%; Population Membrane Permeable-Phenotype (%) [1]: 34%; Population Mitochondria Different-Phenotype (%) [1]: 3%; Population Mitotic Cells (%) [1]: 27%; Population Normal (%) [1]: 87%; Population Pyknosed Nuclei (%) [1]: 41%; Population Tubulin-Different-Phenotype (%) [1]: 56%; Total Cell Count [1]: 100; Population Apoptotic (%) [2]: 33%; Population Fragmented Nuclei (%) [2]: 4%; Population Healthy Nuclei (%) [2]: 85%; Population Hoechst High Intensity Objects (%) [2]: 5%; Population Membrane Permeable-Phenotype (%) [2]: 9%; Population Mitochondria Different-Phenotype (%) [2]: 23%; Population Mitotic Cells (%) [2]: 66%; Population Normal (%) [2]: 94%; Population Pyknosed Nuclei (%) [2]: 9%; Population Tubulin-Different-Phenotype (%) [2]: 10%; Total Cell Count [2]: 68; Population Apoptotic (%) [3]: 67%; Population Fragmented Nuclei (%) [3]: 18%; Population Healthy Nuclei (%) [3]: 48%; Population Hoechst High Intensity Objects (%) [3]: 16%; Population Membrane Permeable-Phenotype (%) [3]: 42%; Population Mitochondria Different-Phenotype (%) [3]: 15%; Population Mitotic Cells (%) [3]: 32%; Population Normal (%) [3]: 83%; Population Pyknosed Nuclei (%) [3]: 33%; Population Tubulin-Different-Phenotype (%) [3]: 68%; Total Cell Count [3]: 112; Population Apoptotic (%) [4]: 33%; Population Fragmented Nuclei (%) [4]: 20%; Population Healthy Nuclei (%) [4]: 75%; Population Hoechst High Intensity Objects (%) [4]: 7%; Population Membrane Permeable-Phenotype (%) [4]: 37%; Population Mitochondria Different-Phenotype (%) [4]: 48%; Population Mitotic Cells (%) [4]: 66%; Population Normal (%) [4]: 92%; Population Pyknosed Nuclei (%) [4]: 5%; Population Tubulin-Different-Phenotype (%) [4]: 66%; Total Cell Count [4]: 65; Population Apoptotic (%) [5]: 44%; Population Fragmented Nuclei (%) [5]: 25%; Population Healthy Nuclei (%) [5]: 46%; Population Hoechst High Intensity Objects (%) [5]: 13%; Population Membrane Permeable-Phenotype (%) [5]: 21%; Population Mitochondria Different-Phenotype (%) [5]: 14%; Population Mitotic Cells (%) [5]: 56%; Population Normal (%) [5]: 86%; Population Pyknosed Nuclei (%) [5]: 27%; Population Tubulin-Different-Phenotype (%) [5]: 73%; Total Cell Count [5]: 104; Population Apoptotic (%) [6]: 37%; Population Fragmented Nuclei (%) [6]: 7%; Population Healthy Nuclei (%) [6]: 82%; Population Hoechst High Intensity Objects (%) [6]: 1%; Population Membrane Permeable-Phenotype (%) [6]: 3%; Population Mitochondria Different-Phenotype (%) [6]: 10%; Population Mitotic Cells (%) [6]: 62%; Population Normal (%) [6]: 98%; Population Pyknosed Nuclei (%) [6]: 10%; Population Tubulin-Different-Phenotype (%) [6]: 6%; Total Cell Count [6]: 79; Population Apoptotic (%) [7]: 43%; Population Healthy Nuclei (%) [7]: 54%; Population Hoechst High Intensity Objects (%) [7]: 12%; Population Membrane Permeable-Phenotype (%) [7]: 34%; Population Mitochondria Different-Phenotype (%) [7]: 9%; Population Mitotic Cells (%) [7]: 56%; Population Normal (%) [7]: 87%; Population Pyknosed Nuclei (%) [7]: 16%; Population Tubulin-Different-Phenotype (%) [7]: 55%; Total Cell Count [7]: 108; Population Apoptotic (%) [8]: 92%; Population Fragmented Nuclei (%) [8]: 28%; Population Healthy Nuclei (%) [8]: 49%; Population Hoechst High Intensity Objects (%) [8]: 7%; Population Membrane Permeable-Phenotype (%) [8]: 19%; Population Mitochondria Different-Phenotype (%) [8]: 45%; Population Mitotic Cells (%) [8]: 7%; Population Normal (%) [8]: 92%; Population Pyknosed Nuclei (%) [8]: 22%; Population Tubulin-Different-Phenotype (%) [8]: 51%; Total Cell Count [8]: 68; Population Apoptotic (%) [9]: 53%; Population Fragmented Nuclei (%) [9]: 35%; Population Healthy Nuclei (%) [9]: 46%; Population Hoechst High Intensity Objects (%) [9]: 22%; Population Membrane Permeable-Phenotype (%) [9]: 36%; Population Mitochondria Different-Phenotype (%) [9]: 18%; Population Mitotic Cells (%) [9]: 46%; Population Normal (%) [9]: 77%; Population Pyknosed Nuclei (%) [9]: 18%; Population Tubulin-Different-Phenotype (%) [9]: 66%; Total Cell Count [9]: 92; Population Apoptotic (%) [10]: 0%; Population Fragmented Nuclei (%) [10]: 19%; Population Healthy Nuclei (%) [10]: 79%; Population Hoechst High Intensity Objects (%) [10]: 7%; Population Membrane Permeable-Phenotype (%) [10]: 14%; Population Mitochondria Different-Phenotype (%) [10]: 3%; Population Mitotic Cells (%) [10]: 100%; Population Normal (%) [10]: 92%; Population Pyknosed Nuclei (%) [10]: 0%; Population Tubulin-Different-Phenotype (%) [10]: 54%; Total Cell Count [10]: 127; Population Apoptotic (%) [11]: 66%; Population Fragmented Nuclei (%) [11]: 44%; Population Healthy Nuclei (%) [11]: 42%; Population Hoechst High Intensity Objects (%) [11]: 12%; Population Membrane Permeable-Phenotype (%) [11]: 22%; Population Mitochondria Different-Phenotype (%) [11]: 12%; Population Mitotic Cells (%) [11]: 33%; Population Normal (%) [11]: 87%; Population Pyknosed Nuclei (%) [11]: 12%; Population Tubulin-Different-Phenotype (%) [11]: 57%; Total Cell Count [11]: 107; Population Apoptotic (%) [12]: 100%; Population Fragmented Nuclei (%) [12]: 37%; Population Healthy Nuclei (%) [12]: 61%; Population Hoechst High Intensity Objects (%) [12]: 8%; Population Membrane Permeable-Phenotype (%) [12]: 29%; Population Mitochondria Different-Phenotype (%) [12]: 11%; Population Mitotic Cells (%) [12]: 0%; Population Normal (%) [12]: 91%; Population Pyknosed Nuclei (%) [12]: 1%; Population Tubulin-Different-Phenotype (%) [12]: 61%; Total Cell Count [12]: 96
